Assays:
[1] = target: T1, Anthranilate--CoA ligase (Pseudomonas aeruginosa (strain ATCC 15692 / DSM 22644 / CIP 104116 /JCM 14847 / LMG 12228 / 1C / PRS 101 / PAO1)) (UniProt Q9I4X3); experiment: Inhibition of Pseudomonas aeruginosa PAO1 GFP-fused quorum sensing pqsA measured every 15 mins up to 12 hrs by GFP reporter gene assay
T1 sequence (whole entry): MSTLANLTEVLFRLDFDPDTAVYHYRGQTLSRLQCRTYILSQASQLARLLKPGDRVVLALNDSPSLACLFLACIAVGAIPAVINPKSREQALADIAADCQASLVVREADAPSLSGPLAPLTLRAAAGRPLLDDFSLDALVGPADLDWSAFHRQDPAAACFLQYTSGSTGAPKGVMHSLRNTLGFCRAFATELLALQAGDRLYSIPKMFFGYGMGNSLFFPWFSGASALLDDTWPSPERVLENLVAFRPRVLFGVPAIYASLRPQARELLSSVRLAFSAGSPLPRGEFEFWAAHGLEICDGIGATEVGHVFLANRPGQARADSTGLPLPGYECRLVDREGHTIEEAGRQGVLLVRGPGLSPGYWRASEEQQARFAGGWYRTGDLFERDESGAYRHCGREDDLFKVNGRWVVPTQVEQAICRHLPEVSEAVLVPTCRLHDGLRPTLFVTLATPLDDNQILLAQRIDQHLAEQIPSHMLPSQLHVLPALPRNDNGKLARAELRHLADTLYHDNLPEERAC
In short: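 GFP reporter strains of P. aeruginosa PAO1 (lasB-, rhlA- or pqsA-promoter fused to unstable gfp(ASV)) grown overnight in LB at 37 °C, 200 rpm, 18 h, then diluted 1:100. Culture mixed 1:1 with compound diluted in LB from 10 mM DMSO stock (0.1% DMSO final). Fluorescence (ex 485/em 528 nm) read every 15 min at 37 °C for ≥12 h.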

Mus musculus = experiment: Anti-inflammatory activity in LPS-induced sepsis shock mouse model assessed as survival rate at 20 mg/kg, iv pretreated daily for 5 days followed LPS treatment on day 5 at 1 hr post last dose and measured after 7 days relative to control; assay type: functional
In short: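 Male SPF mice, randomly grouped, dosed i.v. with compound dissolved in DMSO and diluted in physiological saline; vehicle group given a similar volume. LPS was injected on day 5, 1 h after the last administration. Survival was recorded every 12 h for 7 days after LPS, with 11 animals per group per figure legend.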

O=C(Cc1ccc(F)cc1)Nc1ccc(CC2=CC(=O)OC2=CBr)cc1
inhibition [1]: Dose-dependent effect
survival at 20 mg/kg (Mus musculus): 45.5%
